Tests used:
[1] = biological target: Leukotriene B4 receptor 1 (Homo sapiens) (UniProt Q15722); test: Inhibition of binding of [3H]LTB4 to the leukotriene B4 receptor of human peripheral neutrophils (PMN) at a concentration of 10 uM.
In short: (§1)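 Neutrophils isolated by Ficoll-Hypaque centrifugation, dextran 70 sedimentation and hypotonic lysis (≥90% neutrophils, ≥90% viable), 2 × 10^7 cells/mL in Hank's balanced salt solution with 0.1% ovalbumin. Compound in DMSO plus 2.65 nM [3H]LTB4 (stock), 10 min at 4 °C. Cells spun through dibutyl/dinonyl phthalate (7:2), pellet counted by scintillation. Triplicate incubations averaged. Reported as % inhibition of specific binding; nonspecific binding taken with >2000-fold excess unlabeled LTB4.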

[2] = biological target: Leukotriene B4 receptor 1 (Homo sapiens) (UniProt Q15722); test: Inhibition of [3H]LTB4 binding to leukotriene B4 receptor from human peripheral neutrophils (PMN), at a concentration of 1 uM; in short: as §1
[3] = biological target: Leukotriene B4 receptor (Homo sapiens) (UniProt Q9NPC1+Q15722); test: Inhibition of [3H]LTB4 binding to leukotriene B4 receptor of human peripheral neutrophils (PMN) at a concentration of 0.1 uM.; format: protein assay; in short: as §1
Chain of Leukotriene B4 receptor (Homo sapiens) (Q15722 whole entry, looked up): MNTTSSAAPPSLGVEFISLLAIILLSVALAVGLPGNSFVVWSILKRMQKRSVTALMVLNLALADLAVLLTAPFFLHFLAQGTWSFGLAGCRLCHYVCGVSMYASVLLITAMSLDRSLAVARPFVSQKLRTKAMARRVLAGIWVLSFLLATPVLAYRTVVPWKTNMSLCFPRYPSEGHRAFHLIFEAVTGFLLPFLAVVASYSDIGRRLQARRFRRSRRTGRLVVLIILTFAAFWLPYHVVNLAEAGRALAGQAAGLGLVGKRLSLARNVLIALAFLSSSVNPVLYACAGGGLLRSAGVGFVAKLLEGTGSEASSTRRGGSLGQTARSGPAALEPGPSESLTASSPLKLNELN
Chain of Leukotriene B4 receptor (Homo sapiens) (Q9NPC1 whole entry, looked up): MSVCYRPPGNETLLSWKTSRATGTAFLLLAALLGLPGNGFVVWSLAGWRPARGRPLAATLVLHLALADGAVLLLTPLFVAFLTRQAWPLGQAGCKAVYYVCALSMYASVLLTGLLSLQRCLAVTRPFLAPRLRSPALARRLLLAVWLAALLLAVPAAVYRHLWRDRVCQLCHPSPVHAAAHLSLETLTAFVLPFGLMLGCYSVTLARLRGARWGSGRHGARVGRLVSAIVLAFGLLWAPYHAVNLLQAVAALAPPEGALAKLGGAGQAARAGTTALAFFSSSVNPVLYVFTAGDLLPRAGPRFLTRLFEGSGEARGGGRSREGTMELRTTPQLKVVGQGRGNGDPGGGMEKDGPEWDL

Chain of Leukotriene B4 receptor 1 (Homo sapiens) (Q15722 whole entry): as the sequence (Q15722 whole entry, looked up) above

SMILES	inhibition [1] [%]	inhibition [2] [%]	inhibition [3] [%]
CCCc1cc(C(C)=O)c(O)cc1OCCCCC(=O)O	11	0	–
C=CCc1ccc(O)cc1OCCCCC#N	29	9	–
CCc1cc(C(C)=O)c(O)cc1OCCCCCC(C)(C)C(=O)O	104	73	20
CCc1cc(C(C)=O)c(O)cc1OCCCCC(C)(C)c1nnn[nH]1	–	66	17
CCc1cc(C(C)=O)c(O)cc1OCCCCCCC#N	103	73	–
C=CCc1cc(C(=O)c2ccccc2)c(O)cc1OCCCCC#N	33	5	–
CCCCc1cc(C(C)=O)c(O)cc1OCCCCC#N	41	13	–
CCCc1cc(C(C)=O)ccc1OCCCCC#N	44	19	–
CCc1cc(C(C)=O)c(O)cc1OCCCCCC(C)(C)C#N	85	53	17
C=CCc1cc(C(C)=O)c(O)cc1OCCCCCC(=O)N(C)C	92	54	–
CCc1cc(C(C)=O)c(O)cc1Oc1cccc(C#N)c1	11	8	–
C=CCc1cc(C(=O)CCCCCCCCC)c(O)cc1OCCCCC#N	10	7	–
C=CCc1cc(C(C)=O)c(O)cc1OCCCCCC(N)=O	88	37	–
C=CCc1cc(C(C)=O)c(O)cc1OCCCCCCCC#N	88	52	–
CCc1cc(C(C)=O)c(O)c(C)c1OCCCCCC(C)(C)c1nnn[nH]1	42	9	–
C=CCc1cc(C(C)=O)c(O)cc1OCCCC	32	8	–
C=CCc1cc(C(C)=O)c(O)cc1OCCCCCC(=O)OC	106	65	–
CCc1cc(C(C)=O)c(O)cc1OCc1ccc(C(=O)O)cc1	22	0	–
CCc1cc(C(C)=O)c(O)cc1OCCCCCC(C)(C)c1nn[nH]n1	102	93	56
CCCc1cc(C(C)=O)c(O)cc1OCCCCN	6	0	–
CC(=O)c1cc(CO)c(OCCCCCCC#N)cc1O	40	8	–
C=CCc1cc(C(C)=O)c(O)cc1OCCCCCCC	31	8	–

SMILES	inhibition [1] [%]	inhibition [2] [%]	inhibition [3] [%]
C=CCc1cc(C(C)=O)c(O)cc1OCCCCO	48	9	–
CCCc1cc(C(C)=O)c(O)cc1OCCCCNC(C)=O	71	23	–
CCCc1cc(C(C)=O)c(O)c(CCC)c1OCCCCC#N	0	0	–
C=CCc1cc(C(C)=O)c(O)cc1OCCCCCC(=O)NO	85	28	–
C=CCc1cc(C(C)=O)c(O)cc1OCc1cccc(CC#N)c1	16	0	–
CCc1cc(C(C)=O)c(O)cc1OCCCCCCC(C)(C)C#N	65	30	11
CCC1(c2ccc(N)cc2)CCC(=O)NC1=O (stereo not drawn)	82	29	–
CC(=O)c1cc(C(C)=O)c(OCCCCC#N)cc1O	8	0	–
C=CCc1cc(C(C)=O)c(O)cc1OCCCC#N	47	6	–
C=CCc1cc(C(C)=O)c(O)cc1OCCCCC	60	23	–
C=CCCCCOc1cc(O)c(C(C)=O)cc1CC=C	73	27	–
CSCc1cc(C(C)=O)c(O)cc1OCCCCCCC#N	97	64	–
C#CCCCCOc1cc(O)c(C(C)=O)cc1CC=C	74	29	–
C=CCc1cc(C(C)=O)c(O)cc1OCCCCCC(C)=O	98	58	–
CCc1cc(C(C)=O)c(O)cc1OCCCCc1nnn[nH]1	49	19	–
CCc1cc(C(C)=O)c(O)cc1OCCCCCC[S+](C)[O-] (stereo not drawn)	92	50	–
C=CCc1cc(C(C)=O)c(O)cc1OCCCCCC(C)(C)O	98	60	–
C=CCc1cc(C(C)=O)c(O)cc1OCc1ccccc1C#N	47	6	–
CCc1cc(C(C)=O)c(O)cc1OCCCCCCC(C)(C)c1nnn[nH]1	–	67	13
CCCc1cc(C(C)=O)c(O)cc1OCCCCCC(=O)O	73	24	–
CCc1cc(C(C)=O)c(O)cc1OCCCCCCC(=O)Nc1nn[nH]n1	101	83	–
CCc1cc(C(C)=O)c(O)cc1OCCCCCCS(C)(=O)=O	99	62	–

SMILES	inhibition [1] [%]	inhibition [2] [%]	inhibition [3] [%]
COCc1cc(C(C)=O)c(O)cc1OCCCCCCC#N	47	7	–
C=CCc1cc(C(C)=O)c(O)cc1OCCCCC#N	92	57	–
CC(=O)c1cc(C)c(OCCCCC#N)cc1O	79	35	–
C=CCc1cc(C(C)=O)c(OC)cc1OCCCCC#N	13	8	–
CCc1cc(C(C)=O)c(O)cc1OCCCCCCCC(C)(C)C#N	66	29	6
CCc1cc(C(C)=O)c(O)cc1OCCCC(C)(C)c1nnn[nH]1	100	76	28
CCc1cc(C(C)=O)c(O)cc1OCCCCCC(C)(C)c1nnn(C)n1	95	66	16
CCc1cc(C(C)=O)c(O)cc1OCCCC(C)(C)C#N	85	46	13
CCCc1c(OCCCCC#N)ccc(C(C)=O)c1O	0	9	–
CCCc1cc(C(C)=O)c(Cl)cc1OCCCCC#N	35	13	–
CCc1cc(C(C)=O)c(O)cc1OCCCCCCCC(C)(C)c1nnn[nH]1	–	96	49
CCc1cc(C(C)=O)c(O)cc1OCCCCCCC(=O)N(C)C	100	61	–
CCc1cc(C(C)=O)c(O)cc1OCCCCCn1cncn1	82	30	–
C=CCc1cc(C(C)=O)c(O)cc1OCc1cccc(C#N)c1	71	58	25
C=CCc1cc(C(C)=O)c(O)cc1OCc1ccc(CC#N)cc1	30	17	–
C=CCc1cc(C(C)=O)c(O)cc1OCCCCCCCCCCC#N	50	14	–
CCc1cc(C(C)=O)c(O)cc1OCCCCN(C)C	4	3	–
CC(=O)c1cc(C=O)c(OCCCCC#N)cc1O	6	3	–
CCc1cc(C(C)=O)c(O)cc1OCCCCCCc1nnn[nH]1	91	60	–
CCc1cc(C(C)=O)c(O)cc1OCCCCC#N	92	57	–
C=CCc1cc(C(C)=O)c(O)cc1OCc1ccc(C#N)cc1	22	28	–
CCCc1cc(C(C)=O)c(O)cc1OCCCCC#N	84	37	–

SMILES	inhibition [1] [%]	inhibition [2] [%]	inhibition [3] [%]
CCc1cc(C(C)=O)c(O)cc1OCCCCCCSC	71	14	–
CCc1cc(C(C)=O)c(O)cc1OCCCCCCC(=O)NC	97	54	–
CCc1cc(C(C)=O)c(O)cc1OCCCC(C)(C)C(=O)O	89	43	12
CCc1cc(C(C)=O)c(O)cc1OCCCC(C)(C)C(N)=O	92	51	16
CCc1cc(C(C)=O)c(O)cc1OCCCCC(C)(C)C#N	79	30	5
CCc1cc(C(C)=O)c(O)cc1OCCCCCC(C)(C)c1nnnn1C	99	59	14
CC(=O)c1cc(C(C)(C)C)c(OCCCCCC(C)(C)C#N)cc1O	1	2	–
CC(=O)c1cc(CC2CO2)c(OCCCCC#N)cc1O (stereo not drawn)	62	24	–
C=CCc1cc(C(=O)CC)c(O)cc1OCCCCC#N	77	36	–
CC(=O)c1ccc(OCCCCC#N)cc1O	0	0	–
C=CCc1cc(C(C)=O)c(O)cc1OCCCCCC#N	81	41	–
CCc1cc(C(C)=O)c(O)cc1OCc1cccc(C#N)c1	58	61	18
CCc1cc(C(C)=O)c(O)cc1OCCCCN1CCOCC1	32	9	–
C=CCc1cc(C(C)=O)c(O)cc1OCC#N	20	2	–
CC(=O)c1cc(CC(C)O)c(OCCCCC#N)cc1O (stereo not drawn)	10	6	–
C=CCc1cc(C(C)=O)c(O)cc1OCCCCCC	50	9	–
CCc1cc(C(C)=O)c(O)cc1OCCCCCCC(=O)O	87	38	–
C=CCc1cc(C(C)=O)c(O)cc1OCCCCCCCCC#N	86	50	–
CCCCCCc1cc(C(C)=O)c(O)cc1OCCCCC#N	51	13	–
C=CCc1cc(C(C)=O)c(O)cc1OCCCCCCC#N	97	63	–
CCCCCc1cc(C(C)=O)c(O)cc1OCCCCC#N	31	14	–

Reference: ChEMBL document CHEMBL1126041, “Leukotriene B4 receptor antagonists: the LY255283 series of hydroxyacetophenones” (J Med Chem, 1992)
